The text below walks through data of article PMC5356508 (Bioconjugate chemistry, 2016).

Data set [1] relates to A2780 human ovarian cancer cell line. The data set is described as follows: Antiproliferative assay. The format is cell-based.
A short description of data set [2]: Hydrolytic release of paclitaxel by compound 4 in buffer. The format is physicochemical. The note with it: 3:1 methanol/PBS buffer pH 7.4; pseudo 1st order kinetics. The method in brief:
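Test compound stock in methanol was mixed with 1 M PBS pH 7.4 (3:1 methanol:buffer) in a sealed, stirred vial. Aliquots were taken at 0 min and from 30 to 1440 min. Parent and released drug were quantified by C18 reverse-phase HPLC (gradient from 1:1 MeOH:H2O to 100% MeOH, 1 mL/min) against standard curves of both compounds.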

Data set [3] can be described thus: Generation of paclitaxel in rabbit whole blood. The format is in vitro ADME. The note with it: without BME.
Data set [4] in a line: Release of paclitaxel in bicarbonate buffer without or with dithiothreitol. The format is physicochemical.
A short description of data set [5]: Pharmacokinetics: whole blood paclitaxel levels in tumor burdened mice. The format is in vivo, B16/F10 tumor burdened C57Bl/6 mice. The note with it: 5 μg injected, ELISA, Figure 3A. In general terms: ELISA stands for enzyme-linked immunosorbent assay.
The nature of data set [6]: Accumulation of paclitaxel in solid tumors. The format is in vivo, B16/F10 tumor-bearing C57BL/6 mice. The note with it: C57BL/6, mouse, tumor homogenate, iv, 2.5 mg/kg.
Data set [7] has as its system B16/F10 melanoma. The data set is described as follows: Treatment of tumor-burdened mice. The format is in vivo, C57BL/6 mice. The settings on record: treated days 0, 2, 5, 7, after 9 days. In short, it runs like this:
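B16/F10 melanoma cells were implanted in C57BL/6 mice and grown to tumours of about 500 mm3. Groups of n=4 were injected on days 0, 2, 5 and 7 with native drug (2.5 or 40 mg/kg), nanoparticle formulations (2.5 mg/kg drug equivalent) or PBS control. Tumour volume was measured over time, and the % decrease versus control was taken at day 9.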

Data set [8] deals with A2780 human ovarian cancer cell line. The settings on record: cited from earlier work.

Usually IC50 stands for the midpoint of a concentration-inhibition curve.

Several values for one entry are separate records, joined by “and”; a condition that tells them apart may be missing. Equal values may be shown once. Read-outs that look alike come from different tables or passages of the source.

In data set [1], `CC(=O)OC1C(=O)C2(C)C(OC(=O)OCOC(=O)CCCCC3CCSS3)CC3OCC3(OC(C)=O)C2C(OC(=O)c2ccccc2)C2(O)CC(OC(=O)C(O)C(NC(=O)c3ccccc3)c3ccccc3)C(C)=C1C2(C)C` (stereo not shown) [Compound 4, (7-O-Paclitaxelcarbonyloxy)methyl 5-(1,2-dithiolan-3-yl)pentanoate] returned an IC50 of 4.5 ± 0.4 nM. In addition, the “half-life of hydrolysis to paclitaxel” value in data set [2] came to 3.2 h.
In turn, `CC(=O)O[C@H]1C(=O)[C@]2(C)[C@@H](OC(=O)OCc3ccc(SSc4ccccn4)cc3)C[C@H]3OC[C@@]3(OC(C)=O)[C@H]2[C@H](OC(=O)c2ccccc2)[C@]2(O)C[C@H](OC(=O)[C@H](O)[C@@H](NC(=O)c3ccccc3)c3ccccc3)C(C)=C1C2(C)C` [Compound 5] displayed an IC50 in data set [1] of 34 ± 18 nM. Besides, the “Conversion to paclitaxel in rabbit whole blood (in words)” value in data set [3] was “completely converted to paclitaxel essentially immediately”. In addition, the “Percent conversion to paclitaxel” value is 90% in data set [4] (Buffer + 3-fold excess DTT, 1 h (60 min)); 0.3% in data set [4] (Buffer, incubation 0 h); 4.1% in data set [4] (Buffer, incubation 1 h); 4% in data set [4] (Buffer, incubation 4 h); 14.4% in data set [4] (Buffer, incubation 48 h); 50% and 50.4% in data set [4] (Buffer, incubation 72 h). Moreover, the “release of paclitaxel in the circulation (in words)” value in data set [5] was “rapidly degraded to the paclitaxel parent in the circulation”.
`CC(=O)OC1C(=O)C2(C)C(O)CC3OCC3(OC(C)=O)C2C(OC(=O)c2ccccc2)C2(O)CC(OC(=O)C(OC(=O)CCC(=O)OCOC(=O)CCCCC3CCSS3)C(NC(=O)c3ccccc3)c3ccccc3)C(C)=C1C2(C)C` (stereo not shown) [Compound 6, ((5-(1,2-dithiolan-3-yl)pentanoyl)oxy)methyl paclitaxel-2′-yl succinate] gave an IC50 in data set [1] of 6.6 ± 1.7 nM.
Take `CC(=O)O[C@H]1C(=O)[C@@]2(C)[C@H]([C@H](OC(=O)c3ccccc3)[C@]3(O)C[C@H](OC(=O)[C@H](O)[C@@H](NC(=O)c4ccccc4)c4ccccc4)C(C)=C1C3(C)C)[C@]1(OC(C)=O)CO[C@@H]1C[C@@H]2O` [paclitaxel]: the concentration at 24 h in data set [6] stood at 5 ng/mL. The “Response: Decrease in Tumor Volume vs Control” value in data set [7] (Paclitaxel dose 2.5 mg/kg) was −24%; in data set [7] (Paclitaxel dose 40 mg/kg) it was −68%. Further, the IC50 in data set [8] is 15 ± 1 nM.
